Experimental findings from ChEMBL document CHEMBL2086221, “Armeniaspiroles, a new class of antibacterials: Antibacterial activities and total synthesis of 5-chloro-Armeniaspirole A” (Bioorg Med Chem Lett, 2012) are described below.

Calls of active or inactive are those of the source. The rule behind the calls is not given here.

The subject of assay [1] is Staphylococcus aureus. Description: Antibacterial activity against methicillin-resistant Staphylococcus aureus ATCC 33592 at >1 ug/mL after 48 hrs. It counts as functional, organism-based.
Assay [2] deals with Pseudomonas aeruginosa. Description: Bacteriostatic activity against Pseudomonas aeruginosa ATCC 27853 by time kill study in presence of fetal calf serum. It counts as functional, organism-based.
Assay [3] has as its system Pseudomonas aeruginosa. Description: Antibacterial activity against Pseudomonas aeruginosa ATCC 27853 at >1 ug/mL after 48 hrs. It counts as functional, organism-based.
Assay [4] deals with Streptococcus pneumoniae. Description: Bacteriostatic activity against penicillin-resistant Streptococcus pneumoniae DSM 11865 by time kill study in presence of fetal calf serum. It counts as functional, organism-based.
In assay [5] the test system is Streptococcus pneumoniae. Description: Antibacterial activity against penicillin-resistant Streptococcus pneumoniae DSM 11865 at >1 ug/mL after 48 hrs. It counts as functional, organism-based.
For assay [6], the system named is Enterococcus faecium. Description: Antibacterial activity against vancomycin-resistant Enterococcus faecium DSM 17050 at >1 ug/mL after 48 hrs. It counts as functional, organism-based.
For assay [7], the system named is Escherichia coli. Description: Antibacterial activity against Escherichia coli ATCC 35218 expressing LacR at >1 ug/mL after 48 hrs. It counts as functional, organism-based.
Assay [8] deals with Pseudomonas aeruginosa. Description: Bacteriostatic activity against Pseudomonas aeruginosa ATCC 27853 by time kill study. The assay is classed as functional, organism-based.
The test system of assay [9] is Enterococcus faecium. Description: Bacteriostatic activity against vancomycin-resistant Enterococcus faecium DSM 17050 by time kill study. It counts as functional, organism-based.
The subject of assay [10] is Escherichia coli. Description: Bacteriostatic activity against Escherichia coli ATCC 35218 expressing LacR by time kill study. It counts as functional, organism-based.
The test system of assay [11] is Escherichia coli. Description: Bacteriostatic activity against Escherichia coli ATCC 35218 expressing LacR by time kill study in presence of fetal calf serum. The assay is classed as functional, organism-based.
In assay [12] the test system is Staphylococcus aureus. Description: Bacteriostatic activity against methicillin-resistant Staphylococcus aureus ATCC 33592 by time kill study in presence of fetal calf serum. It counts as functional, organism-based.
Assay [13] relates to Enterococcus faecium. Description: Bacteriostatic activity against vancomycin-resistant Enterococcus faecium DSM 17050 by time kill study in presence of fetal calf serum. The assay is classed as functional, organism-based.
Assay [14] relates to Staphylococcus aureus. Description: Antibacterial activity against methicillin-resistant Staphylococcus aureus ATCC 33592 infected in mouse assessed as host survival at 20 mg/kg/day, iv relative to control. It counts as functional.
For assay [15], the system named is Staphylococcus aureus. Description: Antibacterial activity against methicillin-resistant Staphylococcus aureus ATCC 33592 infected in mouse assessed as host survival at 40 mg/kg/day, sc relative to control. It counts as functional. As to conditions: ATCC 33592, sc, route subcutaneous. An outline of the steps: (§1)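 Mice with MRSA ATCC33592 septicemia were dosed sc at 20, 40 or 80 mg/kg/d in 5% ethanol/5% Solutol/Tris-NaCl buffer pH 9. Survival was scored in six animals per group, and log reduction of blood bacteremia in five animals per group. Results are given as mean ± sem against the vehicle-treated group (P < 0.05 or P < 0.001).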

Assay [16] has as its system Staphylococcus aureus. Description: Antibacterial activity against methicillin-resistant Staphylococcus aureus ATCC 33592 infected in mouse assessed as log reduction in bacteremia at 20 mg/kg/day, iv relative to control. It counts as functional.
For assay [17], the system named is Staphylococcus aureus. Description: Antibacterial activity against methicillin-resistant Staphylococcus aureus ATCC 33592 infected in mouse assessed as log reduction in bacteremia at 40 mg/kg/day, sc relative to control. The settings on record: route subcutaneous. The assay is classed as functional. An outline of the steps:
as §1

The subject of assay [18] is Enterococcus faecium. Description: Antibacterial activity against vancomycin-resistant Enterococcus faecium DSM 17050. As to conditions: Enterococcus faecium, DSM 17050. The assay is classed as functional.
The subject of assay [19] is Staphylococcus aureus. Description: Antibacterial activity against methicillin-resistant Staphylococcus aureus ATCC 33592. The assay is classed as functional. As to conditions: Staphylococcus aureus, ATCC 33592.
The test system of assay [20] is Streptococcus pneumoniae. Description: Antibacterial activity against penicillin-resistant Streptococcus pneumoniae DSM 11865. The settings on record: Streptococcus pneumoniae, DSM 11865. It counts as functional.

Turning to `CCCCCCc1c(O)c(Cl)cc2c1O[C@]1(C2=O)C(Cl)=C(Cl)C(=O)N1C` (stereo in doubt; form 2), the result with Staphylococcus aureus [1], in the assay with Pseudomonas aeruginosa [3], in the assay with Streptococcus pneumoniae [5], in the assay on Enterococcus faecium [6] and in the assay on Escherichia coli [7] was Active. Further, the outcome with Pseudomonas aeruginosa [2], in the assay on Streptococcus pneumoniae [4], in the assay on Escherichia coli [11], with Staphylococcus aureus [12] and in the assay on Enterococcus faecium [13] was inactive. The Activity entry with Pseudomonas aeruginosa [8], in the assay with Enterococcus faecium [9] and in the assay on Escherichia coli [10] was “Dose-dependent effect” in each case.
In the case of `CN[C@H](CC(C)C)C(=O)N[C@H]1C(=O)N[C@@H](CC(N)=O)C(=O)N[C@H]2C(=O)N[C@H]3C(=O)N[C@H](C(=O)N[C@H](C(=O)O)c4cc(O)cc(O)c4-c4cc3ccc4O)[C@H](O)c3ccc(c(Cl)c3)Oc3cc2cc(c3O[C@@H]2O[C@H](CO)[C@@H](O)[C@H](O)[C@H]2O[C@H]2C[C@](C)(N)[C@H](O)[C@H](C)O2)Oc2ccc(cc2Cl)[C@H]1O` [VANCOMYCIN], the survival at 20 mg/kg/day with Staphylococcus aureus [14] was determined as 100%. Moreover, in the assay on Staphylococcus aureus [15], the survival at 40 mg/kg/day worked out at 100%. The FC in the assay on Staphylococcus aureus [16] is recorded as 4.2; in the assay on Staphylococcus aureus [17], 4. The IC80 in the assay with Enterococcus faecium [18] is over 30 µM; in the assay with Staphylococcus aureus [19], 0.4 µM; with Streptococcus pneumoniae [20], 0.2 µM.

In general, IC80 refers to the concentration needed for an effect of 80%. A higher IC80 goes with a need for much substance.
